Screens: PubChem BioAssay, several laboratories
Lipid droplet – inhibitors of hepatocyte lipid droplet formation, primary screen, imaging, high-throughput imaging, BODIPY stain | inhibition, % at 6.5 µM | 0.4% of 240,000 active | AML12 mouse hepatocytes, oleate lipid droplets;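 active means lipid droplet intensity inhibited by at least 50%, with more than 500 cells counted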
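Test system: AML12 hepatocytes (mouse); reagent: oleate loading, 100 µM; dosing: one dose, 6.5 µM compound; incubation: overnight exposure; signal: fluorescence imaging, 20x objective, two fields per well; read-out basis: % inhibition of corrected integrated BODIPY droplet signal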
NS3 helicase inh – inhibitors of HCV NS3 helicase, primary screen, biochemical, Cy5 molecular beacon fluorescence | NS3 helicase DNA unwinding | inhibition, % at 10.9 µM | 0.56% of 290,000 active;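 active means inhibition above the mean of all tested compounds plus 3 SD, set per campaign, cut at about 35% in these data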;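 further: 0% = DMSO wells and 100% = thioflavine S control wells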
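test system = hepatitis C virus NS3 helicase domain fragment enzyme | reagent = annealed dual-labelled DNA beacon duplex, ATP-started | times = 1 h at 25 °C | detection = Cy5 fluorescence, 0 and 60 min reads | read-out basis = percent inhibition from t60/t0 fluorescence ratio | control set = DMSO and thioflavine S | replication = one well per compound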
TbMetRS inhib – T. brucei MetRS inhibitors, primary screen, biochemical, luminescence; purified T. brucei MetRS, ATP depletion, Kinase-Glo luminescence; inhibition, % at 11.9 µM; 0.4% of 360,000 active;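 active means inhibition above a per-plate cutoff of the control wells' mean inhibition plus 3 SD, cut at about 5.5% in these data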;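 further: 0% = DMSO wells median and 100% = median of wells with control inhibitor compound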
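Dosing: 11.9 µM compound single dose, 0.9% DMSO; Assay system: purified T. brucei MetRS enzyme; Measured by: Kinase-Glo luciferase luminescence reporting remaining unconsumed ATP; Schedule: 15 min plus 2 h at 25 °C.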
HCV core dimer – inhibitors of HCV core protein dimerization, primary screen, biochemical, TR-FRET, high-throughput; AID 1899, 2009; inhibition, % at 5 µM; 0.33% of 300,000 active; TR-FRET GST/Flag-core106 dimerization, 1536-well;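 active means inhibition above the mean of all tested compounds plus 3 SD, set per screening campaign, cut at about 45% in these data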
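Assay system: Tagged HCV core106 pair (GST and Flag) | Buffer or medium: KF-containing HEPES buffer, pH 7.45, DTT, CHAPS, BSA | Also added: Eu donor and XL665 acceptor anti-tag antibodies | Dosing: One concentration, 5 µM, in 0.5% DMSO | Timing: 4 h at 22.5 °C | Technique: TR-FRET 671 and 617 nm emission | Repeats: Singlicate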
TbMetRS confirm – T. brucei MetRS inhibitors, confirmation, biochemical, luminescence; shares compounds with TbMetRS inhib; T. brucei MetRS enzyme, luminescence (ATP depletion); inhibition, % at 11.9 µM; 93% of 1,400 active; AID 624412, 2012; in the data active means inhibition above about 7%
Jurkat cytotox – Jurkat T cell cytotoxicity, cytotoxicity control for T. brucei MetRS inhibitor project, luminescence, high throughput; shares compounds with TbMetRS inhib; Jurkat cells viability, ATP luminescence; inhibition, % at 8.3 µM; 12% of 1,400 active; AID 624413, 2012; in the data active means inhibition above about 15%;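 further: 0% = vehicle and 100% = reference inhibitor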
Tb MetRS inh FP – T. brucei MetRS inhibitors, orthogonal assay for T. brucei MetRS inhibitor project, biochemical, fluorescence polarization | purified T. brucei MetRS | 44% of 1,400 active | inhibition, % at 11.9 µM | shares compounds with TbMetRS inhib | AID 651607, 2012; in the data active means inhibition above about 17%;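 further: 0% = vehicle wells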
The depositor's hits bear a star; nt = no result shown. Most compounds without a hit are left out; they make up all but 1.3% or so of the library.

SMILES	Lipid droplet	NS3 helicase inh	TbMetRS inhib	HCV core dimer	TbMetRS confirm	Jurkat cytotox	Tb MetRS inh FP
CCCCn1c(NC(=O)c2ccc(Br)o2)c(S(=O)(=O)c2ccccc2)c2nc3ccccc3nc21	8	4	6.0*	17	11*	1	1
O=c1c(Cc2ccc(Cl)cc2Cl)c(O)ccn1Cc1ccncc1	-8	7	27*	-3	39*	-2	27*
Cc1ccc2nc(C)c(CN3CCN(c4ccc([N+](=O)[O-])cc4Cl)CC3)n2c1	-32	-28	26*	10	44*	47*	25*
CN(c1ccccc1)S(=O)(=O)c1cc(C(=O)Nc2ccccc2N2CCOCC2)ccc1Cl	nt	nt	0	nt	nt	nt	nt
COc1ccccc1Nc1cc(C(=O)N2CCc3ccccc3C2)c2ccccc2n1	-23	-5	nt	9	nt	nt	nt
Cc1nnc(NCc2cccc(Cl)c2)c2ccccc12	-6	-33	12*	9	19*	3	13
CS(=O)(=O)N(CC(=O)Nc1ccc2c(c1)OCO2)Cc1ccc(Cl)cc1	13	-5	14*	14	23*	3	8
CCOc1ccc(CCNC(=O)COC(=O)/C=C/c2ccc(OC(F)F)c(OC)c2)cc1OCC	nt	nt	0	0	nt	nt	nt
Nc1nnc(CC(=O)N/N=C/c2ccc(-c3ccccc3)o2)s1	0	-4	8.1*	1	5	1	9
NC(=O)c1cccc(-c2ccnc3c2CC(C(=O)Nc2ccc(Cl)cc2)O3)c1 (stereo not drawn)	nt	nt	52*	nt	70*	5	47*
O=C(O)c1ccc(N2CCN(Cc3ccc4c(c3)OCO4)CC2)c([N+](=O)[O-])c1	21	-1	7.0*	3	16*	0	9
Cc1ccc(CN2CCC(c3nc4ccc(Cl)cc4[nH]3)CC2)cc1	nt	-10	8.2*	-3	25*	12	8
C=CCNC(=S)NNC(=O)CSc1nc2ccccc2s1	0	-3	7.6*	-2	14*	4	1
COc1ccc(-n2c(C)cc(/C=C3\C(=O)NN(c4ccccc4)C3=O)c2C)cc1	-6	1	-1	10	nt	nt	nt
OC(c1cccc(Cl)c1)c1nc(-c2ccc(Cl)cc2)cs1 (stereo not drawn)	nt	nt	0	nt	nt	nt	nt
O=C(CCCOc1ccc(Cl)cc1Cl)NCCCn1ccnc1	0	-23	6.5*	0	18*	-7	11
CN(C)C1=NC(=O)/C(=C/c2ccc(-c3ccc(S(N)(=O)=O)cc3)o2)S1	1	16	nt	-20	nt	nt	nt
CCOc1ccc(CN2CCN(Cc3cc4ccccc4[nH]3)CC2CCO)cc1 (stereo not drawn)	-16	-40	14*	nt	26*	5	13
COc1ccc(N2CCN(C(=O)c3ccccc3Br)CC2)c([N+](=O)[O-])c1	6	-13	14*	-6	30*	2	18*
Cc1ccc(-c2nc3ccccc3n2C(C)C(=O)NC(C)(C)C)cc1 (stereo not drawn)	nt	nt	0	nt	nt	nt	nt
COCc1cccc(-c2csc(C(C)(O)c3ccccc3)n2)c1 (stereo not drawn)	nt	nt	0	nt	nt	nt	nt
NS(=O)(=O)c1cccc(C(=O)NC2CCSc3ccccc32)c1 (stereo not drawn)	-16	7	0	-12	nt	nt	nt
OC(C#CCN1CCCC1)(c1ccccc1)c1cccnc1 (stereo not drawn)	-15	-5	-1	-1	nt	nt	nt
CC(C)(C)N1C(=O)c2ccccc2NC(=O)C1C(=O)Nc1ccc2c(c1)OCCO2 (stereo not drawn)	nt	nt	-1	nt	nt	nt	nt
O=C(Cc1ccc(Cl)cc1)Nc1ccc(Br)cc1	-13	5	6.1*	5	11*	5	6
CC(C)NC(=O)CCCOc1ccc(Cl)cc1Cl	13	3	6.3*	0	11*	-11	-2
